Measured values pooled from the literature.
Compare with care: the assays were run in different laboratories.

N=c1c2c(-c3ccccc3)c(-c3ccccc3)n(Cc3ccccc3)c2ncn1[C@H]1CC[C@H](O)CC1
AUC(0-inf) (male Sprague-Dawley rat, plasma; intravenous, 2 mg/kg, single dose): 1700 ng·h/mL

Cn1cnc(Cn2c(=O)[nH]/c(=N\c3cc4cn(C)nc4cc3Cl)n(Cc3cc(F)c(F)cc3F)c2=O)n1
AUC(0-t) (male Sprague-Dawley rat, plasma; oral, 25 mg/kg): 515000 ng·h/mL

Cl.Cl.O=C(CCN1CCCCC1)c1ccc(-c2ccc(C(=O)CCN3CCCCC3)cc2)cc1
AUC(0-t) (Sprague-Dawley rat, plasma; oral, 25 mg/kg): 135 ng·h/mL

COC(=O)C(NC(=O)c1cn(CCCCCF)c2ccccc12)C(C)(C)C (stereo not shown)
AUC(0-t) (male Sprague-Dawley rat, plasma; subcutaneous, 50 µg/kg): 8.61 ng·h/mL

CCCCCCCC(=O)N[C@@H](CCCCN)C(=O)N[C@@H](CCCCN)C(=O)N[C@@H](C)C(=O)N[C@@H](CC(C)C)C(=O)N[C@@H](CCCCN)C(=O)N[C@@H](CC(C)C)C(=O)N[C@@H](C)C(=O)N[C@@H](CCCCN)C(=O)N[C@@H](CCCCN)C(=O)N1CCC[C@H]1C(=O)N[C@@H](CC(C)C)C(=O)N[C@@H](CCCCN)C(=O)N[C@@H](CC(C)C)C(=O)N[C@@H](CC(C)C)C(=O)N[C@@H](CCCCN)C(N)=O
AUC(0-inf) (male Sprague-Dawley rat, blood; intravenous, 3 mg/kg, infusion): 273 ng·h/mL

[2H]C([2H])(c1cc(F)c(F)cc1F)n1c(=O)n(Cc2ncn(C)n2)c(=O)[nH]/c1=N\c1cc2cn(C)nc2cc1Cl
AUC(0-t) (male Sprague-Dawley rat, plasma; oral, 25 mg/kg): 451000 ng·h/mL

CCC[C@@](N)(CO)CCc1ccc(OCCCCCC(C)C)cc1
AUC(0-t) (rat, plasma; oral, 10 mg/kg): 1.44 µM·h

O=C([O-])C(=O)[O-].[NH-][C@@H]1CCCC[C@H]1[NH-].[Pt+4] (relative stereo)
AUC(0-t) (rat, plasma; oral, 10 mg/kg): 111 ng·h/mL

CCCCCn1nc(C(=O)Nc2cccc3ccccc23)c2ccccc21
AUC(0-inf) (male Long-Evans rat, plasma; intraperitoneal, 3 mg/kg): 314 ng·h/mL

CC(C)(C)[C@H](NC(=O)[C@H](CCONC(=N)N)NC(=O)Cc1ccc(CNC(=N)N)cc1)C(=O)N[C@@H](CCONC(=N)N)C(=O)NCc1ccc(C(=N)N)cc1
AUC(0-inf) (male Sprague-Dawley rat, plasma; intraperitoneal, 2.5 mg/kg): 9640 ng·h/mL

CCCCCn1cc(C(=O)Nc2cccc3ccccc23)c2ccccc21
AUC(0-inf) (male Long-Evans rat, plasma; intraperitoneal, 3 mg/kg): 5960 ng·h/mL

CN(C)C(=O)Oc1cc(OC(=O)N(C)C)cc(-c2cc3ccc(O)cc3o2)c1
AUC(0-t) (male rat, plasma; oral, 5 mg/kg): 17.7 ng·h/mL

[2H]C([2H])([2H])n1cc2cc(Nc3nc(=O)n(Cc4ncn(C)n4)c(=O)n3Cc3cc(F)c(F)cc3F)c(Cl)cc2n1
AUC(0-t) (male Sprague-Dawley rat, plasma; intravenous, 5 mg/kg): 89900 ng·h/mL
